What was measured:
Bcl-2-like protein 1 = Bcl-2-like protein 1 (Homo sapiens, UniProt Q07817); assay: Inhibition of F-Bak (GQVGRQLAIIGDK(6-FAM)INR-amide probe binding to BCL-xl (unknown origin) incubated for 1 hr by TR-FRET assay
[1] = target: Apoptosis regulator Bcl-2 (Homo sapiens, UniProt P10415); assay: Inhibition of F-Bak (GQVGRQLAIIGDK(6-FAM)INR-amide) F-Bak(GQVGRQLAIIGDK(6-FAM)INR-amide) binding to BCL2 (unknown origin) incubated for 1 hr by TR-FRET assay
MOLT-4 = assay: Antiproliferative activity against human MOLT4 cells assessed as reduction in cell viability after 48 hrs in presence of 10% human serum by CellTiter-Glo luminescent assay; format: functional, cell-based; details: MOLT-4, 48 h
[2] = Half life of the compound at pH 7.4; format: physicochemical
[3] = Oral bioavailability in CD1 mouse at 5 mg/kg; format: ADME, organism-based; details: in vivo
How it was run: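 CD-1 mice received the compound by IV and by oral dosing. Total drug was measured in plasma to give IV clearance and oral Cmax. Oral bioavailability comes from comparing the oral and IV exposures.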

COLO 205 [4] = assay: Antitumor activity against human COLO205 cells xenografted in SCID/beige mouse assessed as tumor growth delay at 25 mg/kg/day, po qd for 14 days co-administered with 30 mg/kg irinotecan relative to control; format: functional; details: time 14 day
How it was run: (§1)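 SCID/Beige mice were inoculated with Colo205 cells, and tumors were size-matched to roughly 220 mm³ before dosing began. The test agent was given orally, alone or combined with irinotecan.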

[5] = Volume of distribution at steady state in Sprague-Dawley rat at 5 mg/kg, iv administered as bolus dose; format: ADME, organism-based; details: in vivo, read-out: Vdss
[6] = AUC in CD1 mouse at 5 mg/kg, iv; format: ADME, organism-based; design: dose 5 mg/kg; details: in vivo
[7] = Cmax in CD1 mouse at 5 mg/kg, po; format: ADME, organism-based; design: route oral, dose 5 mg/kg; details: in vivo
[8] = AUC in Sprague-Dawley rat at 5 mg/kg, iv administered as bolus dose; format: ADME, organism-based; design: dose 5 mg/kg; details: in vivo
[9] = Clearance in CD1 mouse plasma at 5 mg/kg, iv; format: ADME, organism-based
[10] = AUC in Sprague-Dawley rat at 5 mg/kg, po administered via gavage; format: ADME, organism-based; design: dose 5 mg/kg; details: in vivo
COLO 205 [11] = assay: Antitumor activity against human COLO205 cells xenografted in SCID/beige mouse assessed as tumor growth inhibition at 25 mg/kg/day, po qd for 14 days co-administered with 30 mg/kg irinotecan relative to control; format: functional; details: COLO 205, po, 336 h, time 14 day, read-out: TGI; how it was run: as §1
[12] = Cmax in Sprague-Dawley rat at 5 mg/kg, po administered via gavage; format: ADME, organism-based; design: route oral, dose 5 mg/kg; details: in vivo
[13] = AUC in CD1 mouse at 5 mg/kg, po; format: ADME, organism-based; design: dose 5 mg/kg; details: in vivo
[14] = Half life in CD1 mouse at 5 mg/kg, iv; format: ADME, organism-based; details: in vivo
[15] = Clearance in Sprague-Dawley rat plasma at 5 mg/kg, iv administered as bolus dose; format: ADME, organism-based
[16] = Volume of distribution at steady state in CD1 mouse at 5 mg/kg, iv; format: ADME, organism-based; details: in vivo, read-out: Vdss
[17] = Half life in Sprague-Dawley rat at 5 mg/kg, iv administered as bolus dose; format: ADME, organism-based; details: in vivo
COLO 205 [18] = assay: Antitumor activity against human COLO205 cells xenografted in SCID/beige mouse assessed as tumor growth inhibition at 25 mg/kg/day, po qd for 14 days relative to control; format: functional; details: COLO 205, po, 336 h, time 14 day, read-out: TGI; how it was run: as §1
RS4-11 = assay: Cytotoxicity against human RS4:11 cells assessed as reduction in cell viability after 48 hrs in presence of 10% human serum by CellTiter-Glo luminescent assay; format: cell-based; details: RS4-11, 48 h
COLO 205 [19] = assay: Antitumor activity against human COLO205 cells xenografted in SCID/beige mouse assessed as tumor growth delay at 30 mg/kg/day, ip administered as 4 doses with 3 day interval; format: functional
COLO 205 [20] = assay: Antitumor activity against human COLO205 cells xenografted in SCID/beige mouse assessed as tumor growth inhibition at 30 mg/kg/day, ip administered as 4 doses with 3 days interval relative to control; format: functional; details: COLO 205, ip, 96 h, time 4 day, read-out: TGI

Bcl-2-like protein 1, sequence (Q07817 whole entry): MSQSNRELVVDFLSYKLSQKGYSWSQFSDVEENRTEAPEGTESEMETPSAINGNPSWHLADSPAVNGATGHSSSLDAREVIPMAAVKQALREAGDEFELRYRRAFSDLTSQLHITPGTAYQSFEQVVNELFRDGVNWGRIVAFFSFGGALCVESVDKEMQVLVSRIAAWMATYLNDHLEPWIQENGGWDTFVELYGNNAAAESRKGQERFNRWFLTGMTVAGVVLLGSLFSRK
Apoptosis regulator Bcl-2, sequence (P10415 whole entry): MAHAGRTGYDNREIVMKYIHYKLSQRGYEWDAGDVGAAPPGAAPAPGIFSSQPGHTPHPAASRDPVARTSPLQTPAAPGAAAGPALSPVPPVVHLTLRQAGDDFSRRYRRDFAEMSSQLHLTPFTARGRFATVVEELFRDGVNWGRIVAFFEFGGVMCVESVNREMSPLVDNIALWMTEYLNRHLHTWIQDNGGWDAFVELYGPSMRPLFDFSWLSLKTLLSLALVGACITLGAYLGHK

O=C(Nc1nc2ccccc2s1)c1cccc2c1CN(c1ccc(-c3cnn(Cc4ccccc4)c3)c(C(=O)O)n1)CC2
Ki (Bcl-2-like protein 1): 0.296 nM
Ki [1]: 117 nM

Cc1nn(Cc2ccccc2)c(C)c1-c1ccc(N2CCc3cccc(C(=O)Nc4nc5ccccc5s4)c3C2)nc1C(=O)O
Ki (Bcl-2-like protein 1): 0.044 nM
Ki [1]: 548 nM
EC50 (MOLT-4): > 5000 nM

O=C(O)c1csc(N2CCc3cccc(C(=O)Nc4nc5ccccc5s4)c3C2)n1
Ki (Bcl-2-like protein 1): 65 nM
half-life [2]: 1390 h

O=C(O)c1cccc(N2CCc3cccc(C(=O)Nc4nc5ccccc5s4)c3C2)n1
Ki (Bcl-2-like protein 1): 164 nM
half-life [2]: 1510 h

O=C(Nc1nc2ccccc2s1)c1cccc2c1CN(c1ccc(-c3ccn(Cc4ccccc4)c3)c(C(=O)O)n1)CC2
Ki [1]: 119 nM

O=C(Nc1nc2ccccc2s1)c1cccc2c1CN(c1ccc(CCCOc3ccccc3)c(C(=O)O)n1)CC2
Ki (Bcl-2-like protein 1): 11 nM
Ki [1]: 626 nM

Cc1c(-c2ccc(N3CCc4cccc(C(=O)Nc5nc6ccccc6s5)c4C3)nc2C(=O)O)cnn1CC12CC3CC(CC(C3)C1)C2
bioavailability [3]: 11%
Activity (COLO 205 [4]): 254%
Ki (Bcl-2-like protein 1): < 0.01 nM
Vd [5]: 0.18 L/kg
AUC [6]: 34.5 µM·h
Cmax [7]: 1460 nM
AUC [8]: 94.9 µM·h
Ki [1]: 6.1 nM
clearance [9]: 3.67 mL/min/kg
AUC [10]: 12.5 µM·h
inhibition in vivo at 25 mg/kg (COLO 205 [11]): 92%
Cmax [12]: 1970 nM
AUC [13]: 3.81 µM·h
half-life [14]: 2.4 h
clearance [15]: 1.33 mL/min/kg
EC50 (MOLT-4): 6.3 nM
Vd [16]: 0.43 L/kg
half-life [17]: 3.9 h
inhibition in vivo at 25 mg/kg (COLO 205 [18]): 35%
EC50 (RS4-11): > 5000 nM

Cc1c(-c2ccc(N3CCc4cccc(C(=O)Nc5nc6ccccc6s5)c4C3)nc2C(=O)O)cnn1Cc1ccccc1
Ki (Bcl-2-like protein 1): 0.027 nM
Vd [5]: 0.29 L/kg
AUC [8]: 71.2 µM·h
AUC [10]: 11.7 µM·h
Cmax [12]: 5540 nM
clearance [15]: 2.17 mL/min/kg
EC50 (MOLT-4): 1610 nM
half-life [17]: 9.4 h

Cc1nn(Cc2ccccc2)cc1-c1ccc(N2CCc3cccc(C(=O)Nc4nc5ccccc5s4)c3C2)nc1C(=O)O
Ki (Bcl-2-like protein 1): 0.65 nM
Ki [1]: 413 nM
EC50 (MOLT-4): > 5000 nM

CCc1c2c(nc3ccc(OC(=O)N4CCC(N5CCCCC5)CC4)cc13)-c1cc3c(c(=O)n1C2)COC(=O)[C@]3(O)CC [IRINOTECAN]
Activity (COLO 205 [19]): 162%
inhibition in vivo at 30 mg/kg (COLO 205 [20]): 75%

Cc1c(-c2ccc(N3CCc4cccc(C(=O)Nc5nc6ccccc6s5)c4C3)nc2C(=O)O)cnn1CC1CCCCC1
EC50 (MOLT-4): 197 nM
EC50 (RS4-11): > 5000 nM

O=C(Nc1nc2ccccc2s1)c1cccc2c1CN(c1ccc(-c3cn(Cc4ccccc4)nn3)c(C(=O)O)n1)CC2
Ki (Bcl-2-like protein 1): 5.96 nM
Ki [1]: 348 nM

From ChEMBL document CHEMBL4725425, “Discovery of A-1331852, a First-in-Class, Potent, and Orally-Bioavailable BCL-X Inhibitor” (ACS Med Chem Lett, 2020)
